In PMC2606940 (The Journal of General Physiology, 2009):
Substitutions are numbered along the chain they refer to. Like-named read-outs stand apart in the source and are kept apart here.

Key:
[1] = target: T1, wild-type CLC-0 (E166, C212S background) (Torpedo marmorata, UniProt P21564, C212S); format: cell-based; settings: for IC50: read-out: Apparent affinity (K1/2)
T1 sequence (P21564 1-805 C212S): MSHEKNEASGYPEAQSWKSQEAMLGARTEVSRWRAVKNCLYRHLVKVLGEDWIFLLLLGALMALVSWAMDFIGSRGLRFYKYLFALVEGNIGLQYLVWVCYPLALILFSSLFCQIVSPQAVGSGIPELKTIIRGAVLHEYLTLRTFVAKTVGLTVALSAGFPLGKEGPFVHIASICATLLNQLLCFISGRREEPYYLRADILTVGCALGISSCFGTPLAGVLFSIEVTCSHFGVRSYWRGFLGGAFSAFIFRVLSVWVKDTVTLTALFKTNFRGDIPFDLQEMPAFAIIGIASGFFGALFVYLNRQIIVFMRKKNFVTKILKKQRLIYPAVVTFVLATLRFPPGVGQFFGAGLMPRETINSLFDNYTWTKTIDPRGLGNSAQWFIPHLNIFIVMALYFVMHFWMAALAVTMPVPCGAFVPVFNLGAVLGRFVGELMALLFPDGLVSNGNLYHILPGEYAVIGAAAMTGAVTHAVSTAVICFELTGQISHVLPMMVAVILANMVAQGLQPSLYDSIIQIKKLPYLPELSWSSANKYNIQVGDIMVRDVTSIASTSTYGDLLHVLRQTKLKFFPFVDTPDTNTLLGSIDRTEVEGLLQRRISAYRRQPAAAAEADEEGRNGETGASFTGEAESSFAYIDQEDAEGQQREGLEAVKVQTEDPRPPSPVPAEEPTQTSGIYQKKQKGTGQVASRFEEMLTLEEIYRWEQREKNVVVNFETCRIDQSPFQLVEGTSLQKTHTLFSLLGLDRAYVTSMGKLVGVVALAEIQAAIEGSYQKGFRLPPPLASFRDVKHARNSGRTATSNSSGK
In short: (§1)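 CLC-0 mutants in the C212S background were transfected into HEK293 cells with lipofectamine and recorded 1–3 d later as excised inside-out patches. Both sides held 130 mM NaCl, 5 mM MgCl2, 10 mM HEPES and 1 mM EGTA, pH 7.4. CPA was perfused continuously onto the cytoplasmic face. Steady-state current over the last 10 ms was normalized to bracketing blocker-free controls and fitted to a Langmuir function for K1/2. Values are mean ± SEM of ~4–6 patches.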

CLC-0 E166V mutant = target: T2, CLC-0 E166V mutant (Torpedo marmorata, UniProt P21564, C212S/E166V); format: cell-based; settings: read-out: Apparent affinity (K1/2)
T2 sequence (P21564 1-805 E166V/C212S): T1 sequence (P21564 1-805 C212S) with E166V
In short: as §1

| SMILES | IC50 ([1]; −40 mV) | IC50 ([1]; −60 mV) | IC50 ([1]; −80 mV) | IC50 ([1]; −100 mV) | IC50 ([1]; −120 mV) | IC50 ([1]; −140 mV) | IC50 ([1]; −160 mV) | effect on fast gate Po-V curve ([1]; various concentrations, initial tail current) | IC50 (CLC-0 E166V mutant; −40 mV) | IC50 (CLC-0 E166V mutant; −60 mV) | IC50 (CLC-0 E166V mutant; −80 mV) | IC50 (CLC-0 E166V mutant; −100 mV) | IC50 (CLC-0 E166V mutant; −120 mV) | IC50 (CLC-0 E166V mutant; −140 mV) | IC50 (CLC-0 E166V mutant; −160 mV) |
| --- | --- | --- | --- | --- | --- | --- | --- | --- | --- | --- | --- | --- | --- | --- | --- |
| CCCCCCCC(=O)O [octanoate] | 2610 ± 300 µM | 1290 ± 130 µM | 670 ± 50 µM | 390 ± 10 µM | 300 ± 20 µM | 260 ± 30 µM | 190 ± 40 µM | shifts the fast gate Po-V curve toward more depolarized voltages | 231 ± 14 µM | 126 ± 6.5 µM | 67.2 ± 3.7 µM | 35.3 ± 2.8 µM | 18.4 ± 1.5 µM | 10.2 ± 0.8 µM | 6 ± 0.4 µM |
| O=C(O)COc1ccc(Cl)cc1 [CPA, p-chlorophenoxy acetate] | 9370 ± 330 µM | 5220 ± 230 µM | 2870 ± 200 µM | 1960 ± 210 µM | 1570 ± 190 µM | 1170 ± 190 µM | 1340 ± 250 µM |  | 676 ± 78 µM | 373 ± 37 µM | 198 ± 15 µM | 113 ± 10 µM | 65 ± 7 µM | 40 ± 4 µM | 26 ± 3 µM |
